Experimental findings from ChEMBL document CHEMBL5653631, “A Potent and Selective ULK1 Inhibitor Suppresses Autophagy and Sensitizes Cancer Cells to Nutrient Stress” (iScience, 2018) are described below.

The target of assay [1] is Serine/threonine-protein kinase NIM1 (Homo sapiens) (UniProt Q8IY84). The assay can be described thus: Inhibition of human recombinant NIM1 at 15 nM in presence of ATP by radiometric assay relative to control.
Assay [2] has as its target NT-3 growth factor receptor (Homo sapiens) (UniProt Q16288). The assay can be described thus: Inhibition of human recombinant TRKC at 15 nM related to control ULK1.
In assay [3] the target is T1, Serine/threonine-protein kinase D3 (Homo sapiens) (UniProt O94806).
T1 sequence (whole entry): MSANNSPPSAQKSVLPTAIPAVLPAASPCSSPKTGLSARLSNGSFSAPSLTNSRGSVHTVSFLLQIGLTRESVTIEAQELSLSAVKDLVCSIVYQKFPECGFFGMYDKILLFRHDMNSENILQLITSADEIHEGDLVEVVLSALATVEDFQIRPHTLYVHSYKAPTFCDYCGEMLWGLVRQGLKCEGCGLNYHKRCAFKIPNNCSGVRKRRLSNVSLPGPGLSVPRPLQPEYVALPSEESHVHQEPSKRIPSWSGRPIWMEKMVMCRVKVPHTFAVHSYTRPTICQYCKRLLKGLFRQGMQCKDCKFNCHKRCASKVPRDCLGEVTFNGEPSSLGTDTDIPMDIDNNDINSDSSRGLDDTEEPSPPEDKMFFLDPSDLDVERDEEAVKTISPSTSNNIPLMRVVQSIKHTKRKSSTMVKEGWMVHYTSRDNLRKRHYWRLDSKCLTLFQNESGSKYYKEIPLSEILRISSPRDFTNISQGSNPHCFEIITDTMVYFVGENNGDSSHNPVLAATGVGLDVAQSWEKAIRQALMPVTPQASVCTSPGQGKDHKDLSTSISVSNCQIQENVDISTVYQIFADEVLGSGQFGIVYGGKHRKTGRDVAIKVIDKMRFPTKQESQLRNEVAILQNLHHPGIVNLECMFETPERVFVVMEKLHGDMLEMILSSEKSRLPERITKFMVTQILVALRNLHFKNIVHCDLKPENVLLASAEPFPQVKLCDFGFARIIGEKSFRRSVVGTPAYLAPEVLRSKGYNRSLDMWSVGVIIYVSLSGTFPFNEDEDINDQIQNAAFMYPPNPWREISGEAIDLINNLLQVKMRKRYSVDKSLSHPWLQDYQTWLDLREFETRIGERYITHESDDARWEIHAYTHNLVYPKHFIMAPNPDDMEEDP
Put plainly: Inhibition of human recombinant PKD3 at 40 nM in presence of ATP by radiometric assay relative to control.

The target of assay [4] is T2, cAMP-dependent protein kinase catalytic subunit PRKX (Homo sapiens) (UniProt P51817).
T2 sequence (whole entry): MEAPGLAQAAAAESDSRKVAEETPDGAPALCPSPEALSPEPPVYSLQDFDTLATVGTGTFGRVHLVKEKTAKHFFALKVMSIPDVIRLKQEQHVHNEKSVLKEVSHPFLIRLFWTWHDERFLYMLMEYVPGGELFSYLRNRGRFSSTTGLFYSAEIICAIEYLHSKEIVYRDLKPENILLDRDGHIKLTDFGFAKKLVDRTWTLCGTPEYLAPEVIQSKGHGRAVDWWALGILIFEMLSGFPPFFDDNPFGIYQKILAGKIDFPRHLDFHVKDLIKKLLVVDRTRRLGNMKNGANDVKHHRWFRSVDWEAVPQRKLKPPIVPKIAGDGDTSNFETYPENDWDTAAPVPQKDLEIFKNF
Put plainly: Inhibition of human recombinant PRKX at 40 nM in presence of ATP by radiometric assay relative to control.

Assay [5] addresses T3, Testis-specific serine/threonine-protein kinase 4 (Homo sapiens) (UniProt Q6SA08).
T3 sequence (whole entry): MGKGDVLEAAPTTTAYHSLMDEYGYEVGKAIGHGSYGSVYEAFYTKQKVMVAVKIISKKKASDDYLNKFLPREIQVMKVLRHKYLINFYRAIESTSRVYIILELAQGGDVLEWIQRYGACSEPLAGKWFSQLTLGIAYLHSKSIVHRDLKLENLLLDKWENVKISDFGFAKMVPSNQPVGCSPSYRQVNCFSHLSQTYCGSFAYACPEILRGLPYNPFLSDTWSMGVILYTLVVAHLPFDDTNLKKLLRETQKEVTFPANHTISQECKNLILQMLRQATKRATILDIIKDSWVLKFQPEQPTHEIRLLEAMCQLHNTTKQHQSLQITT
The assay can be described thus: Inhibition of human recombinant TSSK4 at 40 nM related to control ULK1.

Assay [6] addresses RAC-beta serine/threonine-protein kinase (Homo sapiens) (UniProt P31751). Put plainly: Inhibition of human recombinant AKT2 at 500 nM in presence of ATP by radiometric assay relative to control. An outline of the steps: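 Panel of 327 recombinant human kinases in radiometric activity assays, each screened in duplicate at a single inhibitor concentration; percent activity remaining relative to vehicle control, percent inhibition taken as 100 minus activity remaining.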

The target of assay [7] is T4, Tyrosine-protein kinase Mer (Homo sapiens) (UniProt Q12866).
T4 sequence (whole entry): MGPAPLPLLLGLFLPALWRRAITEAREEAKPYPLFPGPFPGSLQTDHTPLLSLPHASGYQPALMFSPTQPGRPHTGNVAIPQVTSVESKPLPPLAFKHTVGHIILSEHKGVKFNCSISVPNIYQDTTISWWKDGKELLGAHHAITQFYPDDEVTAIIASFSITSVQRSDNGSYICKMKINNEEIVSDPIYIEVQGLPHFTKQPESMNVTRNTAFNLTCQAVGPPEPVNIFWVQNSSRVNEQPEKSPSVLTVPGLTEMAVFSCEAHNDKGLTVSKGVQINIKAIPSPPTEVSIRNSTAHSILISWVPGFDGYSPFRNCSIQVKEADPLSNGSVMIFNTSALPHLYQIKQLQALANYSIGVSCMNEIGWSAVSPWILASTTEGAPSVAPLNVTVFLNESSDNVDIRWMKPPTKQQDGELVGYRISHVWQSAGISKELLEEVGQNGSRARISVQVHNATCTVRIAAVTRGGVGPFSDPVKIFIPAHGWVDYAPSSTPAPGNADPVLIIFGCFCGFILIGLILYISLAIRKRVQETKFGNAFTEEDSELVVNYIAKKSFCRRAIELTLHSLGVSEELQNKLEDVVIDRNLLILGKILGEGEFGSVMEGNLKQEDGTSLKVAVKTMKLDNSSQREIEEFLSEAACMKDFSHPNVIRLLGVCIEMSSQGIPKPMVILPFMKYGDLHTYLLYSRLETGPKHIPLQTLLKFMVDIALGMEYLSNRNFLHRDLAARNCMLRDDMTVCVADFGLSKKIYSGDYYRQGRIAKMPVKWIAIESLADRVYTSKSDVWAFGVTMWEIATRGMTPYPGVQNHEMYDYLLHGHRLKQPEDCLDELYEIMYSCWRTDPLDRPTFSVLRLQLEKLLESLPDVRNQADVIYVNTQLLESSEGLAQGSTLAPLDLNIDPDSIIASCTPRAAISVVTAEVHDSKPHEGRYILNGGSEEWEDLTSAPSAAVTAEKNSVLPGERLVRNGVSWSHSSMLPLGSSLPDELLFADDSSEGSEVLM
The assay can be described thus: Inhibition of human recombinant MER at 500 nM related to control ULK1.

Chain of Serine/threonine-protein kinase NIM1 (Homo sapiens) (Q8IY84 whole entry): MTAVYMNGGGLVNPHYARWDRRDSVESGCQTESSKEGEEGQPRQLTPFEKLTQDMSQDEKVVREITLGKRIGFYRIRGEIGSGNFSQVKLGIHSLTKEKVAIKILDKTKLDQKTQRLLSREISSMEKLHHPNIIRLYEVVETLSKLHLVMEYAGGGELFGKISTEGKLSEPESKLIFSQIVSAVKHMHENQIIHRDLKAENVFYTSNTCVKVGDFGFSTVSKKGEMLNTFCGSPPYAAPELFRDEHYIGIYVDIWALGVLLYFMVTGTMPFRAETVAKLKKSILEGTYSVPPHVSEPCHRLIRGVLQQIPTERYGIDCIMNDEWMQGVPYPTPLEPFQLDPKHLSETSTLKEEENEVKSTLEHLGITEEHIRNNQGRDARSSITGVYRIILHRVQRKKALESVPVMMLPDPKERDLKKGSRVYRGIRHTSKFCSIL
Chain of NT-3 growth factor receptor (Homo sapiens) (Q16288 32-839 limits assumed): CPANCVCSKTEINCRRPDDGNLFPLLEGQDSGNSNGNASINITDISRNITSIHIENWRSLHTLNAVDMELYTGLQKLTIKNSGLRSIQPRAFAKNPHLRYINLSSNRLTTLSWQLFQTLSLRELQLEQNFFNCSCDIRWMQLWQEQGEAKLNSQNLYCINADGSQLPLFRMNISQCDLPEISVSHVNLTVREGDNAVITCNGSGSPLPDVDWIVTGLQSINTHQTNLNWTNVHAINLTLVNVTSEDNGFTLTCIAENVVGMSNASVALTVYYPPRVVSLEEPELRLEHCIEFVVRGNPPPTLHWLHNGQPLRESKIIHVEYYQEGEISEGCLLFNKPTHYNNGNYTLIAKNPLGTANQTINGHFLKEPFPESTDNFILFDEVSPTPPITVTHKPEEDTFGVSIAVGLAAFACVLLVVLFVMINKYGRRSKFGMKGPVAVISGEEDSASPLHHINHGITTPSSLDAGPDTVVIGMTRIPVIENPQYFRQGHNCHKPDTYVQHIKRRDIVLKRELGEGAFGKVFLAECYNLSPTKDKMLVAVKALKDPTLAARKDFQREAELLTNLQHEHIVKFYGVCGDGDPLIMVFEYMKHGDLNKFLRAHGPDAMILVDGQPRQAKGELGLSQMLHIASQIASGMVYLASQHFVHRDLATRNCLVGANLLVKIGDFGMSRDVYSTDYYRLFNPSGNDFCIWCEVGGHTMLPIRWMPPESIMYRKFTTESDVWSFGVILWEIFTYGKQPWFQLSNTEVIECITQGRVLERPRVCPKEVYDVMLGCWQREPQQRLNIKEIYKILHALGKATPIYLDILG
Chain of RAC-beta serine/threonine-protein kinase (Homo sapiens) (P31751 whole entry): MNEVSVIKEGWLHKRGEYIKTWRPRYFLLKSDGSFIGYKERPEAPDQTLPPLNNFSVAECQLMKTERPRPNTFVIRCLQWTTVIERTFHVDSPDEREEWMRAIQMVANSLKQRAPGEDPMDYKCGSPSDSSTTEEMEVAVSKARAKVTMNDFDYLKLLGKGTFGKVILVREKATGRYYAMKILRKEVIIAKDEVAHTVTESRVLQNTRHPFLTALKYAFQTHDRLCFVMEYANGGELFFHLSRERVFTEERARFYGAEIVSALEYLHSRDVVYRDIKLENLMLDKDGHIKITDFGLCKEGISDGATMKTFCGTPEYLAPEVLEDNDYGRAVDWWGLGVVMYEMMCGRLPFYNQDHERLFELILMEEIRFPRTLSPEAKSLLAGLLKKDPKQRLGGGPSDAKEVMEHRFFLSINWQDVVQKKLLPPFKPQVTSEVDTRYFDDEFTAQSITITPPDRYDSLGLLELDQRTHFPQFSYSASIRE

For the compound `CC(C)[C@H](NC(=O)c1cc(-c2cnn3cc(-c4ccc(OCCN5CCCCC5)cc4)cnc23)cs1)C(F)(F)F`, the inhibition in assay [1] came to 6%. For the same compound, the fold change (FC) in assay [2] turned out to be 0.
As for `O=C(N[C@@H](C1CC1)C(F)(F)F)c1cc(-c2cnn3cc(-c4ccc(F)cc4)cnc23)cs1`, the inhibition in assay [3] is 7%; in assay [4], 20%. In addition, in assay [5], the fold change (FC) amounted to 0.
Regarding `CNC(=O)c1ccccc1Oc1nc(Nc2cc(OC)c(OC)c(OC)c2)ncc1Br`, the inhibition in assay [6] amounted to 7%. Further, the fold change (FC) in assay [7] was found to be 0.12.
